# pEC50: −log10 of the molar value.
# Test system: not listed separately
# Assay: Selectivity index, ratio of CC50 for human Huh7.5 cells to EC50 for Hepatitis C virus JFH-1 J6 genotype 2a infected in human Huh7.5 cells
# Format: toxicity, cell-based, Huh-7
# Conditions: read-out: Ratio CC50/EC50
row,SMILES,selectivity ratio
1,COc1cccc2[nH]cc(/C=C(\C)C(=O)Nc3ccc(C(C)(C)C)cc3)c12,1.9
2,CC(C)(C)c1ccc(NC(=O)/C=C/c2c[nH]c3ccccc23)cc1,5.2
3,C/C(=C\c1c[nH]c2cc(Br)ccc12)C(=O)Nc1ccc(C(C)(C)C)cc1,5.3
4,C/C(=C\c1c[nH]c2ccccc12)C(=O)NCc1ccco1,3.5
5,C/C(=C\c1c[nH]c2ccccc12)C(=O)Nc1ccc(C(C)(C)C)cc1,7.9
6,CCN(CC)C(=O)/C=C/c1c[nH]c2ccccc12,1.6
7,CC(C)(C)c1ccc(NC(=O)CCc2c[nH]c3ccccc23)cc1,2.3
8,C/C(=C\c1c[nH]c2cc(C(C)C)ccc12)C(=O)Nc1ccc(C(C)(C)C)cc1,17
9,COc1ccc2[nH]cc(/C=C(\C)C(=O)Nc3ccc(C(C)(C)C)cc3)c2c1,5.5
10,O=C(/C=C/c1c[nH]c2ccccc12)N1CCN(Cc2ccc(C(F)(F)F)cc2)CC1,1.8
11,Clc1ccc(Cn2c(CN3CCCC3)nc3ccccc32)cc1 [CLEMIZOLE],4.9
12,C/C(=C\c1c[nH]c2ccc(C#N)cc12)C(=O)Nc1ccc(C(C)C)cc1,3.6
13,C/C(=C\c1c[nH]c2cc(C)ccc12)C(=O)Nc1ccc(C(C)(C)C)cc1,5.7
14,COc1ccc(CNC(=O)/C=C/c2c[nH]c3ccccc23)cc1OC,6.9
15,C/C(=C\c1c[nH]c2ccc([N+](=O)[O-])cc12)C(=O)Nc1ccc(C(C)(C)C)cc1,3.7
16,C/C(=C\c1c[nH]c2ccccc12)C(=O)NCCN(C)C,> 1.6
17,C/C(=C\c1c[nH]c2ccccc12)C(=O)NCCCn1ccnc1,> 3
18,C/C(=C\c1c[nH]c2ccc(C)cc12)C(=O)Nc1ccc(C(C)(C)C)cc1,4.2
19,C/C(=C\c1c[nH]c2ccccc12)C(=O)Nc1ccc(C(F)(F)F)cc1,2.2
20,CCOC(=O)/C(C)=C/c1c[nH]c2ccccc12,1.1
21,COc1ccc2c(/C=C(\C)C(=O)Nc3ccc(C(C)(C)C)cc3)c[nH]c2c1,3.5
22,CC(C)NC(=O)/C=C/c1c[nH]c2ccccc12,> 1.1

# Test system: not listed separately
# Assay: Cytotoxicity against human Huh7.5 cells assessed as cell viability after 72 hrs by MTT assay
# Format: cell-based, Huh-7
# Conditions: not given
row,SMILES,CC50 at 72 h
1,COc1cccc2[nH]cc(/C=C(\C)C(=O)Nc3ccc(C(C)(C)C)cc3)c12,34.1 µM
2,C/C(=C\c1c[nH]c2ccccc12)C(=O)O,> 100 µM
3,CC(C)(C)c1ccc(NC(=O)/C=C/c2c[nH]c3ccccc23)cc1,10.1 µM
4,C/C(=C\c1c[nH]c2cc(Br)ccc12)C(=O)Nc1ccc(C(C)(C)C)cc1,68.8 µM
5,C/C(=C\c1c[nH]c2ccccc12)C(=O)NCc1ccco1,39.1 µM
6,C/C(=C\c1c[nH]c2ccccc12)C(=O)Nc1ccc(C(C)(C)C)cc1,17.3 µM
7,CCN(CC)C(=O)/C=C/c1c[nH]c2ccccc12,98.7 µM
8,CC(C)(C)c1ccc(NC(=O)CCc2c[nH]c3ccccc23)cc1,13.6 µM
9,C/C(=C\c1c[nH]c2cc(C(C)C)ccc12)C(=O)Nc1ccc(C(C)(C)C)cc1,24.8 µM
10,COc1ccc2[nH]cc(/C=C(\C)C(=O)Nc3ccc(C(C)(C)C)cc3)c2c1,16.4 µM
11,O=C(/C=C/c1c[nH]c2ccccc12)N1CCN(Cc2ccc(C(F)(F)F)cc2)CC1,27.9 µM
12,Clc1ccc(Cn2c(CN3CCCC3)nc3ccccc32)cc1 [CLEMIZOLE],39.4 µM
13,C/C(=C\c1c[nH]c2ccc(C#N)cc12)C(=O)Nc1ccc(C(C)C)cc1,137 µM
14,C/C(=C\c1c[nH]c2cc(C)ccc12)C(=O)Nc1ccc(C(C)(C)C)cc1,25.6 µM
15,COc1ccc(CNC(=O)/C=C/c2c[nH]c3ccccc23)cc1OC,89.5 µM
16,C/C(=C\c1c[nH]c2ccc([N+](=O)[O-])cc12)C(=O)Nc1ccc(C(C)(C)C)cc1,23.1 µM
17,C/C(=C\c1c[nH]c2ccccc12)C(=O)NCCN(C)C,> 100 µM
18,CNC(=O)/C(C)=C/c1c[nH]c2ccccc12,> 10 µM
19,C/C(=C\c1c[nH]c2ccccc12)C(=O)NCCCn1ccnc1,> 100 µM
20,C/C(=C\c1c[nH]c2ccccc12)C(N)=O,> 10 µM
21,C/C(=C\c1c[nH]c2ccc(C)cc12)C(=O)Nc1ccc(C(C)(C)C)cc1,28.1 µM
22,C/C(=C\c1c[nH]c2ccccc12)C(=O)Nc1ccc(C(F)(F)F)cc1,94.9 µM
23,C/C(=C\c1c[nH]c2ccc(C#N)cc12)C(=O)Nc1ccc(C)cc1,> 100 µM
24,CCOC(=O)/C(C)=C/c1c[nH]c2ccccc12,25.3 µM
25,COc1ccc2c(/C=C(\C)C(=O)Nc3ccc(C(C)(C)C)cc3)c[nH]c2c1,30.7 µM
26,CC(C)NC(=O)/C=C/c1c[nH]c2ccccc12,> 100 µM

# Test system: Hepatitis C virus
# Assay: Antiviral activity against Hepatitis C virus JFH-1 J6 genotype 2a infected in human Huh7.5 cells assessed as inhibition of viral RNA replication after 72 hrs by luciferase reporter gene assay
# Format: functional, organism-based, Hepacivirus hominis
# Conditions: subtype 2a JFH1 J6, Huh-7, 72 h
row,SMILES,pEC50
1,COc1cccc2[nH]cc(/C=C(\C)C(=O)Nc3ccc(C(C)(C)C)cc3)c12,4.75
2,CC(C)(C)c1ccc(NC(=O)/C=C/c2c[nH]c3ccccc23)cc1,5.72
3,C/C(=C\c1c[nH]c2cc(Br)ccc12)C(=O)Nc1ccc(C(C)(C)C)cc1,4.89
4,CCN(CC)C(=O)/C=C/c1c[nH]c2ccccc12,4.20
5,CC(C)(C)c1ccc(NC(=O)CCc2c[nH]c3ccccc23)cc1,5.21
6,C/C(=C\c1c[nH]c2cc(C(C)C)ccc12)C(=O)Nc1ccc(C(C)(C)C)cc1,5.82
7,COc1ccc2[nH]cc(/C=C(\C)C(=O)Nc3ccc(C(C)(C)C)cc3)c2c1,5.52
8,O=C(/C=C/c1c[nH]c2ccccc12)N1CCN(Cc2ccc(C(F)(F)F)cc2)CC1,4.81
9,Clc1ccc(Cn2c(CN3CCCC3)nc3ccccc32)cc1 [CLEMIZOLE],5.10
10,C/C(=C\c1c[nH]c2ccc(C#N)cc12)C(=O)Nc1ccc(C(C)C)cc1,4.42
11,C/C(=C\c1c[nH]c2cc(C)ccc12)C(=O)Nc1ccc(C(C)(C)C)cc1,5.35
12,C/C(=C\c1c[nH]c2ccc([N+](=O)[O-])cc12)C(=O)Nc1ccc(C(C)(C)C)cc1,5.21
13,C/C(=C\c1c[nH]c2ccc(C)cc12)C(=O)Nc1ccc(C(C)(C)C)cc1,5.17
14,C/C(=C\c1c[nH]c2ccc(C#N)cc12)C(=O)Nc1ccc(C)cc1,< 4.00
15,COc1ccc2c(/C=C(\C)C(=O)Nc3ccc(C(C)(C)C)cc3)c[nH]c2c1,5.06

# Other lines, results leading:
row,pEC50,SMILES
1,< 5.00,C/C(=C\c1c[nH]c2ccccc12)C(=O)O
2,4.95,C/C(=C\c1c[nH]c2ccccc12)C(=O)NCc1ccco1
3,5.66,C/C(=C\c1c[nH]c2ccccc12)C(=O)Nc1ccc(C(C)(C)C)cc1
4,4.89,COc1ccc(CNC(=O)/C=C/c2c[nH]c3ccccc23)cc1OC
5,4.19,C/C(=C\c1c[nH]c2ccccc12)C(=O)NCCN(C)C
6,< 5.00,CNC(=O)/C(C)=C/c1c[nH]c2ccccc12
7,4.47,C/C(=C\c1c[nH]c2ccccc12)C(=O)NCCCn1ccnc1
8,< 5.00,C/C(=C\c1c[nH]c2ccccc12)C(N)=O
9,4.36,C/C(=C\c1c[nH]c2ccccc12)C(=O)Nc1ccc(C(F)(F)F)cc1
10,4.65,CCOC(=O)/C(C)=C/c1c[nH]c2ccccc12
11,4.03,CC(C)NC(=O)/C=C/c1c[nH]c2ccccc12

# Test system: not listed separately
# Assay: Ratio of cytotoxicity against human Huh7.5 cells assessed as cell viability to antiviral activity against Hepatitis C virus JFH-1 J6 genotype 2a infected in human Huh7.5 cells assessed as inhibition of viral RNA replication
# Format: toxicity, cell-based, Huh-7
# Conditions: not given
row,SMILES,selectivity ratio
1,CC(C)(C)c1ccc(NC(=O)/C=C/c2c[nH]c3ccccc23)cc1,28.6
2,CCN(CC)C(=O)/C=C/c1c[nH]c2ccccc12,1.3
3,O=C(/C=C/c1c[nH]c2ccccc12)N1CCN(Cc2ccc(C(F)(F)F)cc2)CC1,2.5
4,Clc1ccc(Cn2c(CN3CCCC3)nc3ccccc32)cc1 [CLEMIZOLE],4.3
5,COc1ccc(CNC(=O)/C=C/c2c[nH]c3ccccc23)cc1OC,2.6
6,CC(C)NC(=O)/C=C/c1c[nH]c2ccccc12,1.5

# Test system: not listed separately
# Assay: Cytotoxicity against human Huh7.5 cells assessed as cell viability at 10 uM after 72 hrs by MTT assay relative to control
# Format: cell-based, Huh-7
# Conditions: read-out: Activity
# In short: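 Rluc-J6/JFH1 RNA-transfected Huh7.5 cells screened at a single 10 µM for 72 h alongside DMSO, with clemizole as positive control. Renilla luciferase gave replication level and parallel MTT gave viability, each as percent of DMSO; ratio of viability to replication reported.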
row,SMILES,"viability at 72 h, 10 µM"
1,CC(C)(C)c1ccc(NC(=O)/C=C/c2c[nH]c3ccccc23)cc1,60.1%
2,CCN(CC)C(=O)/C=C/c1c[nH]c2ccccc12,93.8%
3,O=C(/C=C/c1c[nH]c2ccccc12)N1CCN(Cc2ccc(C(F)(F)F)cc2)CC1,81.7%
4,Clc1ccc(Cn2c(CN3CCCC3)nc3ccccc32)cc1 [CLEMIZOLE],102%
5,COc1ccc(CNC(=O)/C=C/c2c[nH]c3ccccc23)cc1OC,92.2%
6,CC(C)NC(=O)/C=C/c1c[nH]c2ccccc12,106%

# Test system: Hepatitis C virus
# Assay: Antiviral activity against Hepatitis C virus JFH-1 J6 genotype 2a infected in human Huh7.5 cells assessed as viral RNA replication at 10 uM after 72 hrs by luciferase reporter gene assay relative to control
# Conditions: subtype 2a JFH1 J6, Huh-7, 72 h
row,SMILES,Activity at 10 µM
1,CC(C)(C)c1ccc(NC(=O)/C=C/c2c[nH]c3ccccc23)cc1,2.1%
2,CCN(CC)C(=O)/C=C/c1c[nH]c2ccccc12,72%
3,O=C(/C=C/c1c[nH]c2ccccc12)N1CCN(Cc2ccc(C(F)(F)F)cc2)CC1,32.4%
4,Clc1ccc(Cn2c(CN3CCCC3)nc3ccccc32)cc1 [CLEMIZOLE],23.4%
5,COc1ccc(CNC(=O)/C=C/c2c[nH]c3ccccc23)cc1OC,35.1%
6,CC(C)NC(=O)/C=C/c1c[nH]c2ccccc12,69%

# From ChEMBL document CHEMBL3120069, “Chemical genetics-based discovery of indole derivatives as HCV NS5B polymerase inhibitors” (Eur J Med Chem, 2014)
